ChEMBL document CHEMBL5500421 (J Med Chem, 2024)
The source made the active and inactive calls. The calls are words filed in the database; no cut-off is given here.

Legend:
[1] = target: T1, Sphingosine-1-phosphate transporter SPNS2 (Mus musculus) (UniProt Q91VM4); assay: Inhibition of mouse Spns2 expressed in G418-resistant human HeLa cells assessed as decrease in S1P level at 1 uM incubated for 16 to 18 hrs by LC-MS/MS analysis relative to control; format: cell-based; conditions: time 16-18 hrs
T1 sequence (whole entry): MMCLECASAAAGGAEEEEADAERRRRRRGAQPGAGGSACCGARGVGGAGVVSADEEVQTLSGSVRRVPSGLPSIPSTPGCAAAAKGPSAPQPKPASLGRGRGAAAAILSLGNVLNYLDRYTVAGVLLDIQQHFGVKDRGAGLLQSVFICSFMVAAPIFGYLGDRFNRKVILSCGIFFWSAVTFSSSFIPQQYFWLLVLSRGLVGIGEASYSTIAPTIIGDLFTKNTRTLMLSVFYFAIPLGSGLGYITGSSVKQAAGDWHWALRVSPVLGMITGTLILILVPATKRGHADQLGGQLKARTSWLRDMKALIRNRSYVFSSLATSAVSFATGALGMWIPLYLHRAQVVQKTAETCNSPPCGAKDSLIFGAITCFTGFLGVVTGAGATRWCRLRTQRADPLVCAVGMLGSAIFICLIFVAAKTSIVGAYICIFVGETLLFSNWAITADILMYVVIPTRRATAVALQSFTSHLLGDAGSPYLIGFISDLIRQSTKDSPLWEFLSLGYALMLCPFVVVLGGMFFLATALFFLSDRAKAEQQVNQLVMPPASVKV
Summary of the method: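 HeLa cells stably transfected with mouse Spns2 (pcDNA3.1; G418-resistant pools). S1P catabolism blocked with 4-deoxypyridoxine 1 mM, NaF 2 mM and Na3VO4 0.2 mM. Near-confluent cells incubated 16–18 h at 37 °C with 1 μM inhibitor in serum-free medium containing 0.2% fatty-acid-free BSA. Medium S1P measured by LC-MS/MS; reported as % decrease versus no-inhibitor control, in duplicate.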

Mus musculus [2] = assay: Effect on plasma S1P level in C57BL/6J mouse at 10 to 100 mg/kg, po measured after 4 hrs by LC-MS/MS analysis; format: functional, organism-based; conditions: dose 10-100 mg/kg
Summary of the method: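 Five female C57BL/6j mice, 8–10 weeks old, dosed by oral gavage at 10, 30 or 100 mg/kg in 36.1% PEG400/9.1% ethanol/4.6% solutol/50% H2O, or vehicle alone. Plasma S1P measured by LC-MS/MS 4 h post dose and expressed relative to vehicle.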

Mus musculus [3] = assay: Effect on plasma S1P level in C57BL/6J mouse at 3 to 30 mg/kg, ip measured after 6 hrs by LC-MS/MS analysis; conditions: dose 3-30 mg/kg
[4] = Drug concentration in C57BL/6J mouse plasma at 10 mg/kg, po measured after 8 hrs LC-MS/MS analysis; format: ADME, organism-based
Summary of the method: (§1)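 Three female C57BL/6j mice, 8–10 weeks old, given a single 10 mg/kg oral dose. Vehicle: 36.1% PEG400/9.1% ethanol/4.6% solutol/50% H2O. Blood sampled over time after dosing; plasma compound levels quantified by LC-MS/MS.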

[5] = Drug uptake in C57BL/6J mouse plasma at 10 mg/kg, po measured after 4 hrs by LC-MS/MS analysis; format: ADME, organism-based; conditions: in vivo; summary of the method: as §1
[6] = target: T1, Sphingosine-1-phosphate transporter SPNS2 (Mus musculus); assay: Inhibition of mouse Spns2 expressed in G418-resistant human HeLa cells assessed as decrease in S1P level incubated for 16 to 18 hrs by LC-MS/MS analysis; format: cell-based; conditions: dose upper 10.0 µM, time 16-18 hrs
Summary of the method: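 HeLa pools stably expressing mouse Spns2 (G418-selected), with S1P breakdown blocked by 4-deoxypyridoxine 1 mM, NaF 2 mM and Na3VO4 0.2 mM. Cells exposed for 16–18 h at 37 °C to 1 nM–10 μM inhibitor in serum-free 0.2% fatty-acid-free BSA medium. Released S1P quantified by LC-MS/MS; IC50 from dose–response […].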

Mus musculus [7] = assay: In vivo inhibition of Spns2 in C57BL/6J mouse assessed as decrease in lymphocytes count administered orally measured after 4 hrs by LC-MS/MS analysis; format: functional, organism-based; conditions: dose 10-100 mg/kg, route po
Summary of the method: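 Oral gavage at 10, 30 or 100 mg/kg, or vehicle (36.1% PEG400/9.1% ethanol/4.6% solutol/50% H2O), to five female C57BL/6j mice aged 8–10 weeks. Blood drawn 4 h post dose; lymphocytes counted in 20 μL blood on a haematology analyzer and compared with vehicle.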

Row | SMILES | inhibition [1] [%] | Activity (Mus musculus [2]) | Activity (Mus musculus [3]) | concentration at 8 h [4] [nM] | Drug uptake [5] | inhibition [6] | inhibition (Mus musculus [7])
1 | CCCCCCCCCCc1ccc(NC(=O)N2CCN[C@H](C)C2)cc1 | 80 | – | – | – | – | – | –
2 | CCCCCCCCCCc1ccc(NC(=O)N2CCNCC2)cc1.Cl | 91 | inactive | inactive | > 500 | Active | Dose-Dependent Effect | Dose-Dependent Effect
3 | CCCCCCCCCCc1ccc(NC(=O)N2CCN(C)CC2)cc1 | 3 | – | – | – | – | – | –
